This is a sample that favours compounds with a hit; in the whole collection about 3.5% have one here.
ERAP1 HTS inh: human ERAP1 aminopeptidase inhibitors, primary screen, biochemical, single point, plate reader | AID 652197, 2013 | 340,000 tested, 0.15% active | recombinant ERAP1, Leu-AMC fluorescence, 60 min | inhibition, % at 10.7 µM;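 active = mean replicate inhibition of at least 30%, or all replicates individually reaching that 30% level; inactive = mean below 30% and not every replicate reaching it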;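 note: 0% = neutral control wells and 100% = L-leucinethiol positive control wells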
Target sequence (Q9NZ08 whole entry, looked up): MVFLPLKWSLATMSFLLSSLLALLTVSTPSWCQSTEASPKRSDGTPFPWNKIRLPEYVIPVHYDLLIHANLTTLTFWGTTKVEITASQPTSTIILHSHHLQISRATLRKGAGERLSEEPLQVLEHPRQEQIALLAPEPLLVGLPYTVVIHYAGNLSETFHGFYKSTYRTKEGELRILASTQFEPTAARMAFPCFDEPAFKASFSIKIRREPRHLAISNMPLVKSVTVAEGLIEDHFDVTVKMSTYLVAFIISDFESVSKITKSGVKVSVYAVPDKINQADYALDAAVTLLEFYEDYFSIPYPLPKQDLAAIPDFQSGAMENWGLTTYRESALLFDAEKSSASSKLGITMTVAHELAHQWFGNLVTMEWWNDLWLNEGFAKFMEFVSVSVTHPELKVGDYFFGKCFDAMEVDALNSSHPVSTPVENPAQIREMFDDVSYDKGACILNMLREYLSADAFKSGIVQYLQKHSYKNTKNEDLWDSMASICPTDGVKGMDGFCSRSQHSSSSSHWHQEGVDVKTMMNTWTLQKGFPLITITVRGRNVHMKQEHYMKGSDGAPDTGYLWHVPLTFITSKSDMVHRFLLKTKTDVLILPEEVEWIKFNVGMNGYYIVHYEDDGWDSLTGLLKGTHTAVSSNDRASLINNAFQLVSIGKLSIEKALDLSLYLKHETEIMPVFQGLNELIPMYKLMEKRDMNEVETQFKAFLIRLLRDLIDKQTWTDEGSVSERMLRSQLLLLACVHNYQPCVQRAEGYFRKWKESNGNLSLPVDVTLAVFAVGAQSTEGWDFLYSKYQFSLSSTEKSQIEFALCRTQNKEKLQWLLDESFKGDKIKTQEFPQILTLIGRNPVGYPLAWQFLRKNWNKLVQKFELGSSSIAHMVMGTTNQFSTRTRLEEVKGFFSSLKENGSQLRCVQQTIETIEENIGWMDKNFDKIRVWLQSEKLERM
MITF TRPM1 HTS: activators of MITF-driven TRPM1 promoter reporter, primary screen, cell-based, SK-MEL-5, luciferase, single point; SK-MEL-5 TRPM1-promoter luciferase, 24 h; % of positive control, neutral wells = 0; activation, % at 12.5 µM; 300,000 tested, 0.75% active; AID 588334, 2011;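 active = mean activation of at least 80% with every replicate also reaching 80%; inconclusive = mean reaches 80% but some replicate falls short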;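 note: 0% = neutral control wells and 100% = parthenolide positive control wells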
esBAF inh: Bmi1 luciferase reporter increase in mESCs, primary screen, esBAF inhibitor project, mouse ES cells, Bmi1 luciferase knock-in, single point; 24 h; 100% = twice the neutral-well signal; reporter increase, % at 12.5 µM; 350,000 tested, 2% active; in the data active = activation above about 40%; inconclusive = no clear call, values can overlap the other calls;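 note: 0% = median of the plate's neutral control wells and 100% = double that signal; a rise in the Bmi1 reporter signal indicates esBAF inhibition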
Wnt act: Wnt/beta-catenin pathway activators, primary screen, cell-based, plate reader, single point. Wnt/beta-catenin reporter cell assay, activator. activation, % at 9.35 µM. 300,000 tested, 1.2% active. AID 743398, 2014; in the data active = activation above about 30%, passing the limit was not always enough; inconclusive = no clear call, values can overlap the other calls;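 note: 0% = neutral control wells and 100% = positive control wells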
Env fusion inh: inhibitors of HIV-1 Env-driven cell-cell fusion, primary screen, HeLa-JRFL effector, CEM21 target cells, luciferase | AID 651610, 2012 | 360,000 tested, 1.1% active | inhibition, % at 12.3 µM;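 active = mean replicate inhibition score of at least 50 and every replicate individually at or above 50; inconclusive = only one of the two criteria met; inactive = mean below 50 and not all replicates reaching 50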;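 note: 0% = plate neutral controls and 100% = maraviroc near 300 nM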
Cneo AK release: Cryptococcus neoformans cell lysis inducers, primary screen, AK release luminescence, single concentration; C. neoformans lysis, adenylate kinase release luminescence, 4 h; normalised: neutral wells 0, clomiphene wells 100; lysis activity, % at 15 µM; 360,000 tested, 0.2% active;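 active = mean lysis activity across replicates of at least 80%, whatever share of replicates individually reach that level; inactive = mean lysis activity below 80%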
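read-out = cell lysis signal | test system = log-phase Cryptococcus neoformans yeast cells | input = cells at 5 × 10^6 per mL | medium = fresh YPD growth medium | signal = luminescent adenylate kinase detection reagent | timing = 4 h at 37 °C static, read 1 h later | dosing = single dose | controls = Clomiphene as positive lysis control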
The depositor's hits bear a star; ? = inconclusive; · = no result shown; [ ] = dose if it differs, or a comment.

SMILES	ERAP1 HTS inh	MITF TRPM1 HTS	esBAF inh	Wnt act	Env fusion inh	Cneo AK release
CC1CCCN(c2ccc(C(=O)NCc3cccs3)cn2)C1 (stereo unspecified)	·	79	94*	·	·	-1
COc1ccccc1OC(C)C(=O)Nc1nc(-c2ccc(S(=O)(=O)N3CCOCC3)cc2)cs1 (stereo unspecified)	·	-14	3	-5	60*	-1
O=C(NC1CCCC1)c1cc(-c2ccc(Cl)cc2)on1	-1	132*	44*	30*	-35	0
O=C(C[C@@H]1CC[C@H]2[C@@H](COC[C@H](O)CN2Cc2nccs2)O1)NCc1ccc(-c2ccccc2)cc1	-2	·	11	·	·	-3
O=C(Nc1cccnc1)c1cc(-c2ccc3c(c2)OCO3)on1	·	22	69*	·	-264	-3
O=C(c1ccccn1)N1CC[C@@H]2[C@H]1c1cc(-c3ccc(F)cc3)ccc1N[C@@H]2CO	-2	·	47*	·	·	51
COc1ccc(C(=O)c2oc3ccc(OC)cc3c2N)cc1	0	102*	86*	47*	-40	1
C[C@@H]1CCCCO[C@H](CN(C)C(=O)CCC(F)(F)F)[C@@H](C)CN([C@H](C)CO)C(=O)c2cc(NC(=O)Nc3ccccc3)ccc2O1	-1	·	-3	·	4[16.7 µM]	0
Cc1sc(NC(=S)NC(=O)C(C)(C)C)c(C(N)=O)c1C	·	14	47*	·	·	-1
CN(C)CCCNC(=O)C[C@@H]1CC[C@@H](NS(=O)(=O)c2ccc(F)cc2)[C@H](CO)O1	-1	·	-1	·	-6[16.7 µM]	8
C(=N\Nc1ncnc2nc[nH]c12)/c1cccs1	0	56	10	61*	-13	-1
COc1ccccc1C(=O)Nc1ccc2c(C)cc(=O)oc2c1	-2	88*	54*	48*	-42	1
CC(C)CC#Cc1ccc([C@H]2[C@@H](CO)N3C(=O)CN(C(=O)c4ccccn4)C[C@@H]23)cc1	3	·	·	·	·	·
C[C@@H]1CCCCO[C@@H](CN(C)CC2CCCCC2)[C@H](C)CN([C@@H](C)CO)C(=O)c2cc(NC(=O)Nc3ccc4c(c3)OCO4)ccc2O1	-7	·	10	·	-9[16.7 µM]	0
O=C(CSc1nnc(-c2ccc(O)cc2)o1)Nc1cccc(O)c1	1	66	12	34*	-29	-1
CCCCN1C(=O)C(=O)N(CC(=O)N2CCN(c3ccccc3)CC2)C1=O	0	2	·	2	0	·
CC(=O)Nc1ccc(C(=O)COC(=O)C2CC2C)c(F)c1 (stereo unspecified)	1	107*	13	42*	·	-4
Fc1ccccc1/C=N/n1cc(-c2ccccc2)[nH]c1=S	2	28	54*	12	-26	25
COc1ccc2oc(-c3ccccc3)cc(=O)c2c1	3	·	-43	0	·	-6
CN1[C@@H]2c3ccc(-c4ccccc4F)c(=O)n3C[C@@H]2[C@@H](CO)[C@@H]1C(=O)NCc1ccc(F)cc1	2	·	5	·	·	-1
CCCSCCCNC(=O)c1ccc(NC(=O)C2=CSCCO2)cc1	-3	8	55*	0	1	-4
COc1ccc(NC(=O)Nc2ccc3c(c2)CC(=O)N([C@@H](C)CO)C[C@H](C)[C@@H](CN(C)C)O3)cc1	0	·	2	·	·	1
CCC(=O)N(C)C[C@@H]1Oc2cc(C#CC3CC3)ccc2S(=O)(=O)N([C@@H](C)CO)C[C@H]1C	1	·	-4	·	-28[16.7 µM]	5
CO[C@H]1CN(C)C(=O)c2cc(NC(=O)c3ccccc3)ccc2OC[C@@H](C)N(C(=O)CN(C)C)C[C@@H]1C	-2	·	-4	·	·	6
COCC(=O)Nc1ccc2c(c1)C(=O)N(C)C[C@@H](OC)[C@@H](C)CN[C@H](C)CO2	·	·	2	·	11[16.7 µM]	-4
SMILES	ERAP1 HTS inh	MITF TRPM1 HTS	esBAF inh	Wnt act	Env fusion inh	Cneo AK release
Cc1ccnc(SCC(=O)c2ccc(Br)cc2)c1C#N	·	57	·	42*	-38	·
CC(=O)c1ccc(-c2nc3ccccc3n2C)o1	·	27	55*	·	·	-2
O=C(N[C@H]1CC[C@H](CCn2cc(Cc3ccccc3)nn2)O[C@@H]1CO)c1cnccn1	1	·	-6	·	-2[16.7 µM]	2
COc1ccc(NC(=O)N(C)C[C@@H]2OCCCC[C@H](C)Oc3ccc(NC(=O)Nc4ccc5c(c4)OCO5)cc3C(=O)N([C@H](C)CO)C[C@@H]2C)cc1	0	·	1	·	-16[16.7 µM]	92*
O=c1c2c3c(sc2nc(NCCO)n1Cc1ccco1)CCCCC3	-1	28	80*	1	6	-3
O=C(Nc1ccccc1)SC1CCCCC1	2	79	83*	9	-27	-5
Cc1c(C(=O)Nc2ccc(S(=O)(=O)Nc3ncccn3)cc2)oc2ccccc12	2	-14	10	0	-3	1
Cc1ccc(OCC(O)CN2C(=O)NC(C)(C)C2=O)cc1 (stereo unspecified)	·	-4	-1	·	·	4
N/C(=N\OC(=O)c1cccc2ccccc12)c1cccc([N+](=O)[O-])c1	·	43	10	0	-18	-2
C[C@@H]1CN([C@@H](C)CO)C(=O)Cc2cc(NC(=O)CCC(F)(F)F)ccc2O[C@H]1CN(C)C(=O)Nc1ccccc1	-2	·	1	·	6[16.7 µM]	-1
CN1C(=O)c2cc(NC(=O)C3CC3)ccc2OC[C@H]2O[C@@H](CC(=O)Nc3ccc(F)cc3)CC[C@@H]21	·	·	-2	·	-26[16.7 µM]	-4
CCOC(=O)C(=O)N(Nc1ccc(C)cc1)c1ccc(C)cc1	0	28	·	44*	-30	·
Cc1cccc(Nc2cc(C)c3c(O)cccc3n2)c1C	·	36	60*	20	-29	-8
C(=N\n1cnnc1)/c1cccc(OCCOc2ccccc2)c1	·	22	35	·	·	2
CCCCN1CC(O)=C(c2nc3ccccc3s2)C1=N	·	72	58*	-1	-88	-4
O=C(CCN1CCCCC1)NCC[C@@H]1CC[C@H](NC(=O)C2CC2)[C@@H](CO)O1	4	·	-2	·	-14[16.7 µM]	-2
CCN(CC(=O)Nc1ccc2c(c1)OCCO2)C(=O)/C=C/c1ccccc1	0	19	·	0	-5	·
C[C@H]1C=C(C(=O)NCc2ccccc2)O[C@@H](OCc2ccc(CO)cc2)C1	-3	5	-5	48*	-12	2
CCOC(=O)c1c(C)[nH]c(C(=O)OCc2ccc(C)cc2)c1C	3	71	·	5	-23	1

Source: PubChem BioAssay (Broad Institute)
